In data set [1] the test system is Trypanosoma cruzi. Description: Antitrypanosomal activity against Trypanosoma cruzi Tulahuen 2 epimastigotes assessed as inhibition of parasite growth at 25 uM relative to control. It is filed as functional. Particulars: read-out: GI. In short, it runs like this:
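Epimastigotes of T. cruzi Tulahuen 2 strain exposed to compound at 25 µM. Growth inhibition is given as percentage relative to untreated parasites. Values are means of three separate experiments, SD under 10%.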

Data set [2] concerns Trypanosoma cruzi. As to the kind of experiment: Antitrypanosomal activity against Trypanosoma cruzi Tulahuen 2 epimastigotes. Type of data set: functional, organism-based.
The nature of data set [3]: Octanol-water partition coefficient of the compound. Type of data set: physicochemical.

Where only a bound is given, the exact number is not on record here.

`COc1ccc(-c2c(C#N)[n+]([O-])c3cc(F)c(F)cc3[n+]2[O-])cc1`: in data set [1], the inhibition of growth at 25 µM was found to be 91.6%. The compound further registered an IC50 in data set [2] of 12.1 µM. Further, the log partition coefficient (logP) in data set [3] came out at 2.09.
In the same order, the values of `N#Cc1c(-c2ccc(F)cc2)[n+]([O-])c2ccc(Cl)cc2[n+]1[O-]` are 92.7%, 13.2 µM and 2.74.
For the compound `COc1ccc2c(c1)[n+]([O-])c(C#N)c(-c1ccccc1)[n+]2[O-]`, the inhibition of growth at 25 µM in data set [1] stood at 111%. Further, the IC50 in data set [2] turned out to be 19.3 µM. The compound also registered a lipophilicity (logP) in data set [3] of 1.58.
In the case of `Cc1ccc(-c2c(C#N)[n+]([O-])c3cc(C)ccc3[n+]2[O-])cc1`, in data set [1], the inhibition of growth at 25 µM was determined as 41.6%. The compound further registered a 50% inhibitory concentration (IC50) in data set [2] of 50 µM. The log partition coefficient (logP) in data set [3] amounted to 2.33.
For `Cc1cc2c(cc1C)[n+]([O-])c(-c1cccs1)c(C#N)[n+]2[O-]`, the inhibition of growth at 25 µM in data set [1] was 84.8%. In data set [2], this compound had an IC50 of 16.7 µM. The logP in data set [3] was 1.87.
In the same order, the values of `N#Cc1c(-c2ccc(F)cc2)[n+]([O-])c2cc(F)c(F)cc2[n+]1[O-]` are 29.4%, 36.6 µM and 2.74.
With `N#Cc1c(-c2cccs2)[n+]([O-])c2cc(F)c(F)cc2[n+]1[O-]`, the inhibition of growth at 25 µM in data set [1] came out at 82.9%. In data set [2], this compound displayed an IC50 of 10.4 µM. Moreover, in data set [3], the logP was determined as 2.15.
In the same order, the values of `N#Cc1c(-c2ccco2)[n+]([O-])c2ccccc2[n+]1[O-]` are 46.3%, 25 µM and 0.582.
For the compound `COc1ccc(-c2c(C#N)[n+]([O-])c3cc(C)ccc3[n+]2[O-])cc1`, the inhibition of growth at 25 µM in data set [1] worked out at 94.6%. Moreover, the IC50 in data set [2] was found to be 18.9 µM. In data set [3], this compound came in with a logP of 1.82.
For `Cc1ccc(-c2c(C#N)[n+]([O-])c3ccccc3[n+]2[O-])cc1`, the inhibition of growth at 25 µM in data set [1] was determined as 104%. The compound further gave a concentration for half-maximal inhibition (IC50) in data set [2] of 23.7 µM. Besides, the logP in data set [3] was determined as 2.09.
Consider `Cc1ccc2c(c1)[n+]([O-])c(C#N)c(-c1ccc(F)cc1)[n+]2[O-]`, for which the inhibition of growth at 25 µM in data set [1] was 83.8%. For the same compound, in data set [2], half-maximal inhibition (IC50) required 17.4 µM. The logP in data set [3] came to 2.48.
In the case of `COc1ccc(-c2c(C#N)[n+]([O-])c3cc(Cl)ccc3[n+]2[O-])cc1`, the inhibition of growth at 25 µM in data set [1] came to 110%. Moreover, half-maximal inhibition in data set [2] (IC50) was put at 14.3 µM. Moreover, in data set [3], the logP was 2.09.
In the same order, the values of `N#Cc1c(-c2ccc(Cl)cc2)[n+]([O-])c2ccc(C(F)(F)F)cc2[n+]1[O-]` are 100%, 9.2 µM and 3.22.
As to `N#Cc1c(-c2ccc(Cl)cc2)[n+]([O-])c2cc(F)c(F)cc2[n+]1[O-]`, the inhibition of growth at 25 µM in data set [1] is 80.9%. In addition, half-maximal inhibition in data set [2] (IC50) was put at 11.3 µM. This compound gave a lipophilicity (logP) in data set [3] of 2.87.
In the case of `COc1ccc2c(c1)[n+]([O-])c(C#N)c(-c1cccs1)[n+]2[O-]`, the inhibition of growth at 25 µM in data set [1] was found to be 109%. Also, in data set [2], the IC50 is 14.3 µM. Besides, the logP in data set [3] was determined as 1.11.
Take `Cc1ccc(-c2c(C#N)[n+]([O-])c3cc(C)c(C)cc3[n+]2[O-])cc1`: in data set [1], the inhibition of growth at 25 µM is 98.2%. Further, in data set [2], 21.2 µM corresponded to half-maximal inhibition (IC50). Besides, in data set [3], the logP came out at 2.57.
Regarding `Cc1cc2c(cc1C)[n+]([O-])c(-c1ccccc1)c(C#N)[n+]2[O-]`, the inhibition of growth at 25 µM in data set [1] was found to be 97.4%. Moreover, the IC50 in data set [2] was determined as 22.1 µM. In addition, the log partition coefficient (logP) in data set [3] is 2.33.
`N#Cc1c(-c2ccccc2)[n+]([O-])c2ccc(Cl)cc2[n+]1[O-]`: in data set [1], the inhibition of growth at 25 µM was 97.8%. The compound further displayed an IC50 in data set [2] of 18.1 µM. This compound yielded a log partition coefficient (logP) in data set [3] of 2.35.
Consider `COc1ccc2c(c1)[n+]([O-])c(C#N)c(-c1ccc(C)cc1)[n+]2[O-]`, for which, in data set [1], the inhibition of growth at 25 µM came out at 112%. The IC50 in data set [2] turned out to be 18.9 µM. The compound also displayed a logP in data set [3] of 1.82.
With `COc1ccc(-c2c(C#N)[n+]([O-])c3ccccc3[n+]2[O-])cc1`, the inhibition of growth at 25 µM in data set [1] amounted to 110%. The same compound had an IC50 in data set [2] of 19.3 µM. Also, in data set [3], the logP is 1.58.
In the same order, the values of `COc1ccc(-c2c(C#N)[n+]([O-])c3cc(Cl)c(Cl)cc3[n+]2[O-])cc1` are 42.7%, 29 µM and 2.33.
`Cc1ccc(-c2c(C#N)[n+]([O-])c3cc(F)c(F)cc3[n+]2[O-])cc1`: in data set [1], the inhibition of growth at 25 µM is 86.2%. The compound also displayed an IC50 in data set [2] of 14.6 µM. The same compound displayed a logP in data set [3] of 2.87.
Take `Cc1ccc(-c2c(C#N)[n+]([O-])c3cc(C(F)(F)F)ccc3[n+]2[O-])cc1`: in data set [1], the inhibition of growth at 25 µM is 114%. Further, the IC50 in data set [2] came out at 12.3 µM. In data set [3], the logP was determined as 2.95.
As for `N#Cc1c(-c2ccccc2)[n+]([O-])c2cc(Cl)c(Cl)cc2[n+]1[O-]`, the inhibition of growth at 25 µM in data set [1] was 90%. Further, in data set [2], inhibition was half-maximal at 15.3 µM (IC50). Besides, the logP in data set [3] turned out to be 2.87.
In the same order, the values of `Cc1ccc(-c2c(C#N)[n+]([O-])c3cc(Cl)ccc3[n+]2[O-])cc1` are 104%, 17.4 µM and 2.6.
Regarding `COc1ccc2c(c1)[n+]([O-])c(C#N)c(-c1ccco1)[n+]2[O-]`, the inhibition of growth at 25 µM in data set [1] was 33.4%. The IC50 in data set [2] was greater than 25 µM. This compound also showed a logP in data set [3] of 0.354.
In the same order, the values of `COc1ccc(-c2c(C#N)[n+]([O-])c3cc(F)ccc3[n+]2[O-])cc1` are 92.2%, 14.3 µM and 1.97.

What is called IC50 is the concentration needed to halve the response being measured. High values mean weaker potency, low ones greater potency. For orientation: logP means a log measure of how a compound divides between an organic and an aqueous phase. A high value points to higher lipophilicity.

For the origin of these results see ChEMBL document CHEMBL1208769, “Anti-T. cruzi activities and QSAR studies of 3-arylquinoxaline-2-carbonitrile di-N-oxides” (Bioorg Med Chem Lett, 2010).
